Data published in article PMC4168784 (ACS Chemical Biology, 2014).
Read-outs that look alike come from different tables or passages of the source. Square brackets hold non-standard residues; d marks the D form. Peptide text beside a SMILES is read from it. Orn(N5-OH,N5-Ac) = CC(=O)N(O)CCC[C@H](N)C(=O)O

Columns and labels:
YxeB-S142-6×His [1] = target: T1, YxeB-S142-6×His (Bacillus cereus, UniProt Q81IK3, L142S); assay: Fluorescence quenching; type: binding
T1 sequence (Q81IK3 19-306 L142S): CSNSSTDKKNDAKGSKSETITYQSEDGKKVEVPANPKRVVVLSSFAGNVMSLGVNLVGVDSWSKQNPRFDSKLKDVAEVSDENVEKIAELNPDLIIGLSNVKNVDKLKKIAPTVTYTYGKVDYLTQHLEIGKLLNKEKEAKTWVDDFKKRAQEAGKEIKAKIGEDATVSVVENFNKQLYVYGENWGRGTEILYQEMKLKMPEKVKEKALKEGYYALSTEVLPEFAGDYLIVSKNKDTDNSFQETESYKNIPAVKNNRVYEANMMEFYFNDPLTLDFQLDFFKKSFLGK

YxeB-L142-6×His [2] = target: T2, YxeB-L142-6×His (Bacillus cereus, UniProt Q81IK3); assay: Substrate binding assay using RP-HPLC; conditions: bound = substrate detected in the protein complex analyzed by RP-HPLC
T2 sequence (Q81IK3 19-306): T1 sequence (Q81IK3 19-306 L142S)
Summary of the method: (§1)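 His-tagged protein (2 μM) was bound to Ni-agarose beads in TBS over 2 h at RT. Substrate was added for 10 min at RT: 10 μM metal complex or 20 μM apo-ligand. Pellets were washed twice, then extracted with 20% acetonitrile (Ga complex) or 0.1% TFA for 20 min. C18 RP-HPLC at 220 nm followed, with a 0–25% acetonitrile gradient.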

YxeB-S142-6×His [3] = target: T1, YxeB-S142-6×His; assay: Substrate binding assay using RP-HPLC; conditions: bound = substrate detected in the protein complex analyzed by RP-HPLC
Summary of the method: as §1

YxeB-L142-6×His [4] = target: T2, YxeB-L142-6×His; assay: Fluorescence quenching; type: binding
[5] = system: DFO:YxeB-L142-6×His complex; assay: Iron exchange experiment in vitro analysed by RP-HPLC; type: biochemical, Bacillus cereus; conditions: for metal exchange rate (FO formed): 0.2 nmol/mL added; for FO bound to YxeB (iron transferred to DFO): 0.2 nmol/mL metal–substrate added to YxeB:DFO, 40 min incubation
[6] = system: DFO:YxeB-S142-6×His complex; assay: Iron exchange experiment in vitro analysed by RP-HPLC; type: biochemical, Bacillus cereus
Summary of the method: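 His-tagged YxeB (2 μM), 4 μM DFO and Ni-agarose beads were mixed 2 h at RT in TBS, then given 0.2 μM (final) acetylated ferrioxamine. Pelleted aliquots were washed twice and eluted 20 min in 0.01% TFA. Eluates ran on C18 RP-HPLC (0.1% TFA/acetonitrile, 0–25% over 50 min, 220 nm) to quantify bound ligands.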

[7] = Iron exchange experiment without the YxeB protein; conditions: 0.2 μM AcFO, 4 μM DFO, no protein; up to 24 h
Summary of the method: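 No protein was present: 4 μM DFO and 0.2 μM acetylated ferrioxamine (final concentrations) were mixed in TBS at RT. Samples taken at 0 and 5 min and at 1, 3 and 24 h went directly onto C18 RP-HPLC (0.1% TFA/acetonitrile, 0–25% over 50 min, 220 nm).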

TC137 strain [8] = assay: Growth assay in iron-limited minimum medium; type: cell-based, Bacillus cereus; conditions: 10 or 100 nM siderophore in iron-limited minimum medium
TC137 strain [9] = assay: Disc diffusion assay; type: cell-based, Bacillus cereus; conditions: 10 nmol infused in the disc (supplement: 10 pmol)
Summary of the method: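 Sterile filter discs were loaded with 10 nmol siderophore; 6 μL DMSO served as the negative control. Growth was scored around each disc.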

YxeB-S142-6×His [10] = target: T1, YxeB-S142-6×His; conditions: calculated previously; cited from earlier work
[11] = cited from earlier work
[12] = system: DFO:YxeB-L142-6×His complex; assay: Fe-/Ga-/Cr-DFO substrate binding; type: biochemical, Bacillus cereus; conditions: ICP analysis; for metal exchange rates or displaced substrate rates: 0.2 nmol/mL added, 30 min incubation; for substrates bound to YxeB except DFO: 0.2 nmol/mL metal–substrate added to YxeB:DFO, after 30 min incubation
Summary of the method: (§2)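 2 μM His-tagged YxeB variant, 4 μM DFO and Ni-agarose beads were shaken 2 h at RT in TBS (25 mM Tris-HCl, pH 7.4). Then 0.2 μM (final) Fe-, Ga- or Cr-hydroxamate was added at RT. Pellets collected at 0–30 min were digested overnight in 3.5% nitric acid and measured by ICP with 0.1 ppm Eu internal standard. Results are the mean of three experiments, with standard errors.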

[13] = system: DFO:YxeB-S142-6×His complex; assay: Fe-/Ga-/Cr-DFO substrate binding; type: biochemical, Bacillus cereus; conditions: ICP analysis; for metal exchange rates or displaced substrate rates: 0.2 nmol/mL added, 30 min incubation; for substrates bound to YxeB except DFO: 0.2 nmol/mL metal–substrate added to YxeB:DFO, after 30 min incubation
Summary of the method: as §2

[14] = system: DFO:YxeB-L/S142-6×His complex; assay: ICP exchange or displacement assay, text statements covering both variants; type: biochemical, Bacillus cereus; conditions: 0.2 μM added; for metal (Ga, Fe, Cr) contained in the YxeB complexes: both YxeB-L142 and -S142 complexes; for amounts of metal transferred after 5 min incubation: both variants; for Ga and Fe transferred to the DFO:YxeB complex: within the 5 min incubation time
Summary of the method: as §2

YxeB-L142-6×His [15] = target: T2, YxeB-L142-6×His; conditions: calculated previously; cited from earlier work
[16] = system: wild-type strains, TC128 and TC129; assay: Cr-DFO and Ga-DFO import, metal in cells measured by ICP; type: cell-based, Bacillus cereus; conditions: 2 μM metal complex added in the culture
Summary of the method: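 B. cereus cultures at OD600 0.8–1.3 received 2 μM metal–siderophore complex. Incubation was 120 min for Cr and 80 min for Ga, by which point OD600 was 1.6–2.1. Cell-associated Cr or Ga was then quantified by ICP. Values are the average of two independent experiments, with standard errors.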

[17] = read-out: Kd (nM) by FQ assay, calculated by Hyperquad, SD in parentheses
[18] = read-out: Kd (nM) by FQ assay, calculated using fluorescence quenching data previously described

CC(=O)NCCCCCN(O)C(=O)CCC(=O)NCCCCCN(O)C(=O)CCC(=O)NCCCCCN(O)C(C)=O [AcDFO]
Kd (YxeB-S142-6×His [1]): 30.7 nM
binding assay (HPLC) (YxeB-L142-6×His [2]): bound ^d
binding assay (HPLC) (YxeB-S142-6×His [3]): bound ^d

CC(=O)NCCCCCN(O)C(=O)CCC(=O)NCCCCCN(O)C(=O)CCC(=O)NCCCCCN(O)C(C)=O.[Fe+3] [AcFO]
Kd (YxeB-L142-6×His [4]; [17]): 25.4 nM
Kd (YxeB-S142-6×His [1]; [17]): 31.6 nM
binding assay (HPLC) (YxeB-L142-6×His [2]): bound ^d
binding assay (HPLC) (YxeB-S142-6×His [3]): bound ^d
exchange amount (FO formed) after 8 min incubation ([5]; 0.2 μM AcFO added, 8 min): approximately 0.2 μM
incubation time after which iron exchange with YxeB was complete ([5]; 0.2 μM AcFO, 4 μM DFO, 2 μM YxeB-L142-6×His): 2 min
AcDFO bound to YxeB ([5]; RP-HPLC, 0.2 nmol/mL AcFO added, 40 min): 0.110 nmol/mL sample
metal exchange rate (FO formed) ([5]; RP-HPLC, 40 min): 77%
FO bound to YxeB (iron transferred to DFO) ([5]; RP-HPLC): 0.153 nmol/mL sample
rate of iron-released substrate remaining bound to YxeB ([5]; RP-HPLC, AcDFO after AcFO addition): 55%
AcDFO bound to YxeB ([6]; 0.2 nmol/mL AcFO added): 0.089 nmol/mL sample
metal exchange rate (FO formed) ([6]; 0.2 nmol/mL AcFO added): 72%
FO bound to YxeB (iron transferred to DFO) ([6]; 0.2 nmol/mL AcFO added, 10 min incubation): 0.144 nmol/mL sample
rate of iron-released substrate remaining bound to YxeB ([6]; AcDFO after AcFO addition): 45%
iron exchange between AcFO and DFO without YxeB [7]: did not occur

CC(=O)N(O)CCCCCNC(=O)CCC(=O)N(O)CCCCCNC(=O)CCC(=O)N(O)CCCCCN [DFO, desferrioxamine B]
growth of TC137 compared to wild-type strains TC129 and TC128 (TC137 strain [8]): delayed
growth around a disc containing the siderophore (TC137 strain [9]): did not grow
Kd (YxeB-S142-6×His [10]): 35.9 nM
pFe^III [11]: 26.6

CC(=O)N(O)CCC[C@@H]1NC(=O)CNC(=O)CNC(=O)CNC(=O)[C@H](CCCN(O)C(C)=O)NC(=O)[C@H](CCCN(O)C(C)=O)NC1=O [DFch, desferrichrome] (cyclo(GGG[Orn(N5-OH,N5-Ac)][Orn(N5-OH,N5-Ac)][Orn(N5-OH,N5-Ac)]))
Kd (YxeB-L142-6×His [4]): 104 nM
Kd (YxeB-S142-6×His [1]): 23 nM
binding assay (HPLC) (YxeB-L142-6×His [2]): bound ^d
binding assay (HPLC) (YxeB-S142-6×His [3]): bound ^d
growth of TC137 compared to wild-type strains TC129 and TC128 (TC137 strain [8]): delayed
growth around a disc containing the siderophore (TC137 strain [9]): did not grow

CC(=O)N([O-])CCCCCNC(=O)CCC(=O)N([O-])CCCCCNC(=O)CCC(=O)N([O-])CCCCCN.[Fe+3] [FO, ferrioxamine B]
metal exchange rates or displaced substrate rates [12]: 86%
substrates bound to YxeB except DFO [12]: 0.172 nmol/mL sample
metal exchange rates or displaced substrate rates [13]: 83%
substrates bound to YxeB except DFO [13]: 0.166 nmol/mL sample
metal (Ga, Fe, Cr) contained in the YxeB complexes [14]: > 0.15 nmol/mL reaction solution
amounts of metal transferred after 5 min incubation [14]: 0.14–0.18 nmol/mL reaction solution
Ga and Fe transferred to the DFO:YxeB complex [14]: > 70%
Kd (YxeB-L142-6×His [15]): 38.8 nM
Kd (YxeB-S142-6×His [10]): 29.1 nM

CC(=O)N(O)CCC[C@@H]1NC(=O)CNC(=O)CNC(=O)CNC(=O)[C@H](CCCN(O)C(C)=O)NC(=O)[C@H](CCCN(O)C(C)=O)NC1=O.[Fe+3] [Fch, ferrichrome] (cyclo(GGG[Orn(N5-OH,N5-Ac)][Orn(N5-OH,N5-Ac)][Orn(N5-OH,N5-Ac)]))
Kd (YxeB-L142-6×His [4]; [18]): 43 nM
Kd (YxeB-S142-6×His [1]; [18]): 29.3 nM
binding assay (HPLC) (YxeB-L142-6×His [2]): bound ^d
binding assay (HPLC) (YxeB-S142-6×His [3]): bound ^d
Fch bound to YxeB (displacement) ([5]; RP-HPLC, 0.2 nmol/mL Fch added, 40 min): 0.037 nmol/mL sample
metal exchange rate (FO formed) ([5]; RP-HPLC, 40 min): 0%
FO bound to YxeB (iron transferred to DFO) ([5]; RP-HPLC): 0 nmol/mL sample
amount of Fch bound to the protein ([5]; displacement mechanism, 0.2 μM Fch, 40 min): 0.037 µM
pFe^III [11]: 25.2

O=C([O-])CN(CCN(CC(=O)[O-])CC(=O)[O-])CC(=O)[O-].[Fe+3] [Fe-EDTA]
metal exchange rate (FO formed) ([5]; RP-HPLC, 40 min): ≤ 1%
FO bound to YxeB (iron transferred to DFO) ([5]; RP-HPLC): 0.003 nmol/mL sample
pFe^III [11]: 23.4

O=C(N[C@H]1COC(=O)[C@@H](NC(=O)c2cccc([O-])c2[O-])COC(=O)[C@@H](NC(=O)c2cccc([O-])c2[O-])COC1=O)c1cccc([O-])c1[O-].[Fe+3] [Fe-Ent, Fe-enterobactin]
metal exchange rate (FO formed) ([5]; RP-HPLC, 40 min): ≤ 5%
pFe^III [11]: 34.3

CC(=O)N(O)CCCCCNC(=O)CCC(=O)N(O)CCCCCNC(=O)CCC(=O)N(O)CCCCCN.[Ga+3] [Ga-DFO]
Kd (YxeB-L142-6×His [4]; [17]): 59.2 nM
Kd (YxeB-S142-6×His [1]; [17]): 44.6 nM
binding assay (HPLC) (YxeB-L142-6×His [2]): bound ^d
binding assay (HPLC) (YxeB-S142-6×His [3]): bound ^d
metal exchange rates or displaced substrate rates [12]: 78%
substrates bound to YxeB except DFO [12]: 0.155 nmol/mL sample
metal exchange rates or displaced substrate rates [13]: 83%
substrates bound to YxeB except DFO [13]: 0.165 nmol/mL sample
metal (Ga, Fe, Cr) contained in the YxeB complexes [14]: > 0.15 nmol/mL reaction solution
amounts of metal transferred after 5 min incubation [14]: 0.14–0.18 nmol/mL reaction solution
Ga and Fe transferred to the DFO:YxeB complex [14]: > 70%
Ga or Cr in the cells (import) [16]: contained Ga or Cr in the cells

C=CC1=C(C)c2cc3[n-]c(cc4[n-]c(cc5nc(cc1n2)C(C)=C5C=C)c(C)c4CCC(=O)O)c(CCC(=O)O)c3C.O.[Fe+2] [hematin]
metal exchange rate (FO formed) ([5]; RP-HPLC, 40 min): ≤ 1%
FO bound to YxeB (iron transferred to DFO) ([5]; RP-HPLC): 0.003 nmol/mL sample

ferric citrate [Fe-Cit]
metal exchange rate (FO formed) ([5]; RP-HPLC, 40 min): 45%
FO bound to YxeB (iron transferred to DFO) ([5]; RP-HPLC): 0.089 nmol/mL sample
